Reference: ChEMBL document CHEMBL3232775, “Synthesis and evaluation of amide side-chain modified Agomelatine analogues as potential antidepressant-like agents” (Bioorg Med Chem Lett, 2014)
The source made the active and inactive calls. The rule behind the calls is not given here.

Tests used:
[1] = Cytotoxicity against human HEK293 cells assessed as inhibitory rate at 80 uM after 24 hrs by MTT assay; format: cell-based; settings: read-out: INH
In short: (§1)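 Human normal liver L02 cells and human embryonic kidney 293 cells treated with compound at 80 μM for 24 h. Viability of untreated cells taken as 100%; inhibitory rate reported as mean ± SD of three independent experiments.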

PC-12 = assay: Inhibition of corticosterone-induced rat PC12 cells lesions assessed as protection rate at 1.25 uM after 24 hrs by MTT assay; format: functional; set-up: scale not given: the % may be the effect or the level left
In short: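 Rat PC12 cells injured with corticosterone and co-treated with compound at 1.25 μM, absorbance read 24 h after treatment. Protection rate = (A_d − A_c)/A_c × 100%, where A_c is the mean absorbance of corticosterone-only controls and A_d that of corticosterone plus compound. Six independent experiments, ± SD.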

[2] = Octanol-water partition coefficient, log P of the compound; format: physicochemical
[3] = Cytotoxicity against human L02 cells assessed as inhibitory rate at 80 uM after 24 hrs by MTT assay; format: cell-based; settings: read-out: INH; in short: as §1
Mus musculus = assay: Antidepressant activity in C57 mouse assessed as decrease in immobility time at 32 mg/kg, ip on days 2 to 15 by forced swimming test; format: functional, organism-based; set-up: dose 32 mg/kg

| SMILES | cytotoxicity at 24 h, 80 µM [1] [%] | Activity (PC-12) [%] | logP [2] | cytotoxicity at 24 h, 80 µM [3] [%] | Activity (Mus musculus) |
| --- | --- | --- | --- | --- | --- |
| CCN1CCN(C(=O)NCCc2cccc3ccc(OC)cc23)CC1 | 3.9 | -7.7 | 1.35 | 3.1 | – |
| COc1ccc2cccc(CCNC(=O)N3CCCCC3)c2c1 | 16.6 | -11.5 | 2.81 | 22.6 | – |
| COc1ccc2cccc(CCNC(=O)N3CCC3)c2c1 | 28.4 | 15.7 | 1.56 | 18.4 | – |
| COc1ccc2cccc(CCNC(=O)CC3(CC(=O)O)CCCC3)c2c1 | 13.4 | -17.5 | -1.17 | 4.1 | – |
| COc1ccc2cccc(CCNC(=O)N3CCN(C(=O)OC(C)(C)C)CC3)c2c1 | 13.3 | 6.3 | 1.06 | 3 | – |
| COc1ccc2cccc(CCNC(=O)/C=C/C(=O)O)c2c1 | 33 | 23.2 | 1.54 | 3.4 | inactive |
| COc1ccc2cccc(CCNC(=O)/C(C)=C(\C)C(=O)O)c2c1 | 13.2 | 2.8 | 2.01 | 5.8 | – |
| CNCCC(Oc1ccc(C(F)(F)F)cc1)c1ccccc1 (stereo not drawn) [FLUOXETINE] | – | 19.7 | – | – | – |
| COc1ccc2cccc(CCNC(C)=O)c2c1 [AGOMELATINE] | 26.6 | 26.2 | 1.62 | 20.2 | – |
| COc1ccc2cccc(CCN3C(=O)CC(C)(C)CC3=O)c2c1 | 41.9 | -50.3 | 2.78 | 10.4 | – |
| COc1ccc2cccc(CCNC(=O)CC(C)(C)CC(=O)O)c2c1 | 34.1 | 6.3 | 1.75 | 5.7 | – |
| COc1ccc2cccc(CCN3C(=O)C(C)=C(C)C3=O)c2c1 | 9.6 | 34.2 | 1.53 | 13.8 | Active |
| COc1ccc2cccc(CCN3C(=O)CCC3=O)c2c1 | 8.1 | -16.8 | 1.87 | 8.5 | – |
| COc1ccc2cccc(CCN3C(=O)C(Cl)=C(Cl)C3=O)c2c1 | 17.2 | -12.8 | 1.99 | 3.4 | – |
| COc1ccc2cccc(CCNC(=O)CCC(=O)O)c2c1 | 13.9 | 11 | 1.35 | 3.1 | – |
| COc1ccc2cccc(CCNC(=O)N3CCC(c4ccccc4)CC3)c2c1 | 16.5 | 2.5 | 2.05 | 8.6 | – |
| COc1ccc2cccc(CCNC(=O)N(C)CCO)c2c1 | 7.1 | -19.5 | 1.12 | 5.5 | – |
| COc1ccc2cccc(CCNC(=O)N3CCCC3)c2c1 | 28.4 | 9.8 | -0.52 | 19.3 | – |
| COc1ccc2cccc(CCNC(=O)N3CCN(C)CC3)c2c1 | 46.6 | 13.6 | 1.88 | 20.1 | – |
| COc1ccc2cccc(CCNC(=O)/C(Cl)=C(\Cl)C(=O)O)c2c1 | 18.6 | -8.4 | 1.18 | 3.8 | – |
| COc1ccc2cccc(CCN3C(=O)c4ccc(Br)cc4C3=O)c2c1 | 11.5 | -10.5 | 2.57 | 9.1 | – |
